This note sets out measurements from paper PMC3204787 (Biochemistry, 2011).

For assay [1], the target named is T1, wild type HIV-1 RT (Human immunodeficiency virus type 1 group M subtype B, UniProt P03366). The assay is described as follows: Steady-state kinetics of polymerization, wild-type enzyme. In kind it is biochemical. The conditions noted are these: WT, 25°C.
For assay [2], the target named is T2, HIV-1 RT Q91A (Human immunodeficiency virus type 1 group M subtype B, UniProt P03366, Q690A). The assay is described as follows: Steady-state kinetics of polymerization, Q91A mutant. In kind it is biochemical. As to conditions: Q91A, 25°C.
The target in assay [3] is T3, HIV-1 RT Q91N (Human immunodeficiency virus type 1 group M subtype B, UniProt P03366, Q690N). The assay is described as follows: Steady-state kinetics of polymerization, Q91N mutant. In kind it is biochemical. In a few lines:
(§1)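 Run at 25 °C with 40 nM mutant RT and 100 nM poly rA.dT18 or poly rC.dG18, each prepared by annealing equimolar template and primer at 20 μM. Buffer was 50 mM Tris-HCl pH 7.5, 2 mM MgCl2, 1 mM DTT and 100 μg/mL BSA. Complementary dTTP or dGTP was varied, with [3H]dTTP specific activity set using unlabeled dTTP. Reactions were started with MgCl2 and stopped with ice-cold 5% TCA at set times, then filtered and scintillation-counted. Km and Vmax came from Eadie-Hofstee plots of initial velocities; kcat = Vmax/[E].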

In assay [4] the target is T4, HIV-1 RT Q91A+M184V (Human immunodeficiency virus type 1 group M subtype B, UniProt P03366, M783V/Q690A). The assay is described as follows: Steady-state kinetics of polymerization, Q91A+M184V mutant. In kind it is biochemical. As to conditions: Q91A+M184V, 25°C.
The target of assay [5] is T5, HIV-1 RT Q91N+M184V (Human immunodeficiency virus type 1 group M subtype B, UniProt P03366, M783V/Q690N). The assay is described as follows: Steady-state kinetics of polymerization, Q91N+M184V mutant. In kind it is biochemical. The conditions noted are these: 25°C. The gist of the method: as §1
Assay [6] addresses T6, HIV-1 RT M184V (Human immunodeficiency virus type 1 group M subtype B, UniProt P03366, M783V). The assay is described as follows: Steady-state kinetics of polymerization, M184V mutant. In kind it is biochemical. The conditions noted are these: 25°C.
The subject of assay [7] is HIV-1 RT Q91A. The assay is described as follows: Steady-state kinetics of polymerization, Q91A mutant. In kind it is biochemical, human immunodeficiency virus type 1. The conditions noted are these: Q91A vs wild type; poly-rA.dT18 template, dTTP.
Assay [8] deals with HIV-1 RT Q91A+M184V. The assay is described as follows: Steady-state kinetics of polymerization, Q91A+M184V mutant. In kind it is biochemical, human immunodeficiency virus type 1. The conditions noted are these: Q91A/M184V vs wild type; poly-rA.dT18 template, dTTP.
Assay [9] addresses T1, wild type HIV-1 RT. The assay is described as follows: Inhibition of reverse transcription by ddNTP inhibitors, wild-type enzyme. In kind it is biochemical. As to conditions: WT; for Ki: 37 °C 3 min; for IC50: IC50=Ki(1+[S]/Km).
In assay [10] the target is T2, HIV-1 RT Q91A. The assay is described as follows: Inhibition of reverse transcription by ddNTP inhibitors, Q91A mutant. In kind it is biochemical. As to conditions: for Ki: 37 °C 3 min; for IC50: IC50=Ki(1+[S]/Km).
The target in assay [11] is T3, HIV-1 RT Q91N. The assay is described as follows: Inhibition of reverse transcription by ddNTP inhibitors, Q91N mutant. In kind it is biochemical. The conditions noted are these: for Ki: 37 °C 3 min; for IC50: IC50=Ki(1+[S]/Km). In a few lines:
(§2)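 Recombinant heterodimeric HIV-1 RT (p66 with N-terminally His-tagged p51), mutation present in both subunits, used at 10 nM. The enzyme was preincubated with 100 nM poly rA.dT18 or poly rC-dG18 for 2 min at 25 °C. Synthesis was started with Mg-complexed 10 μM [3H]dTTP or dGTP (1 μCi per assay) plus varied ddTTP or ddGTP, then run 3 min at 37 °C. Reactions were stopped with cold 5% TCA/5 mM PPi, collected on GF/B filters and counted by scintillation. Ki came from percent inhibition using the competitive-inhibitor equation; IC50 = Ki(1+[S]/Km). Three independent experiments.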

Assay [12] addresses T4, HIV-1 RT Q91A+M184V. The assay is described as follows: Inhibition of reverse transcription by ddNTP inhibitors, Q91A+M184V mutant. In kind it is biochemical. As to conditions: for Ki: 37 °C 3 min; for IC50: IC50=Ki(1+[S]/Km).
For assay [13], the target named is T5, HIV-1 RT Q91N+M184V. The assay is described as follows: Inhibition of reverse transcription by ddNTP inhibitors, Q91N+M184V mutant. In kind it is biochemical. The conditions noted are these: for Ki: 37 °C 3 min; for IC50: IC50=Ki(1+[S]/Km). In a few lines: as §2
The target in assay [14] is T6, HIV-1 RT M184V. The assay is described as follows: Inhibition of reverse transcription by ddNTP inhibitors, M184V mutant. In kind it is biochemical. As to conditions: for Ki: 37 °C 3 min; for IC50: IC50=Ki(1+[S]/Km).
Where [15] appears, read: Poly rC.dG18 template-primer, dGTP substrate.
The mark [16] stands for this setting: Poly rA.dT18 template-primer, dTTP substrate.
Setting [17] is: poly rC-dG18 100 nM, dGTP 10 μM.
The mark [18] stands for this setting: poly rA.dT18 100 nM, dTTP 10 μM.

Structures are written as SMILES.

In the case of `Nc1nc2c(ncn2[C@H]2C[C@H](O)[C@@H](COP(=O)(O)OP(=O)(O)OP(=O)(O)O)O2)c(=O)[nH]1` [dGTP], the KmdGTP turned out to be 6.0 ± 1.4 µM on wild type HIV-1 RT [1] (Poly rC.dG18 template-primer); 25.0 ± 4.0 µM on HIV-1 RT Q91A [2] (Poly rC.dG18 template-primer); 8.0 ± 2.1 µM on HIV-1 RT Q91N [3] (Q91N, Poly rC.dG18 template-primer, 25°C); 57.0 ± 5.0 µM at HIV-1 RT Q91A+M184V [4] (Poly rC.dG18 template-primer); 8.0 ± 1.8 µM on HIV-1 RT Q91N+M184V [5] (Poly rC.dG18 template-primer); 8.0 ± 2.2 µM at HIV-1 RT M184V [6] (Poly rC.dG18 template-primer). Further, the Kcat was 0.15 ± 0.019 s⁻¹ on wild type HIV-1 RT [1] (setting [15]); 0.02 ± 0.006 s⁻¹ at HIV-1 RT Q91A [2] (setting [15]); 0.02 ± 0.002 s⁻¹ at HIV-1 RT Q91N [3] (Q91N, Poly rC.dG18 template-primer, dGTP substrate, 25°C); 0.06 ± 0.010 s⁻¹ at HIV-1 RT Q91A+M184V [4] (setting [15]); 0.04 ± 0.012 s⁻¹ at HIV-1 RT Q91N+M184V [5] (setting [15]); 0.08 ± 0.011 s⁻¹ on HIV-1 RT M184V [6] (setting [15]). For the same molecule, on HIV-1 RT Q91N [3] (Q91N vs wild type, poly rC template, range given jointly for Q91N and Q91N/M184V), the “decrease in catalytic efficiency” value is 5–10 fold.

With `Cc1cn([C@H]2C[C@H](O)[C@@H](COP(=O)(O)OP(=O)(O)OP(=O)(O)O)O2)c(=O)[nH]c1=O` [dTTP], the KmdTTP on wild type HIV-1 RT [1] (Poly rA.dT18 template-primer) came out at 3.0 ± 1.1 µM; on HIV-1 RT Q91A [2] (Poly rA.dT18 template-primer), 30.0 ± 3.5 µM; on HIV-1 RT Q91N [3] (Q91N, Poly rA.dT18 template-primer, 25°C) it was 7.0 ± 1.5 µM; at HIV-1 RT Q91A+M184V [4] (Poly rA.dT18 template-primer), 37.0 ± 4.0 µM; on HIV-1 RT Q91N+M184V [5] (Poly rA.dT18 template-primer), 5.0 ± 1.0 µM; on HIV-1 RT M184V [6] (Poly rA.dT18 template-primer), 3.5 ± 1.2 µM. The Kcat at wild type HIV-1 RT [1] (setting [16]) was determined as 0.39 ± 0.6 s⁻¹; on HIV-1 RT Q91A [2] (setting [16]), 0.10 ± 0.03 s⁻¹; at HIV-1 RT Q91N [3] (Q91N, Poly rA.dT18 template-primer, dTTP substrate, 25°C) it was 0.25 ± 0.08 s⁻¹; at HIV-1 RT Q91A+M184V [4] (setting [16]), 0.23 ± 0.07 s⁻¹; on HIV-1 RT Q91N+M184V [5] (setting [16]), 0.27 ± 0.11 s⁻¹; at HIV-1 RT M184V [6] (setting [16]), 0.53 ± 0.12 s⁻¹. Further, the entries for the “decrease in the catalytic efficiency” value in the assay on HIV-1 RT Q91A [7] and in the assay on HIV-1 RT Q91A+M184V [8] were 21 fold and 43 fold, respectively.

Take `Nc1nc2c(ncn2[C@H]2CC[C@@H](COP(=O)(O)OP(=O)(O)OP(=O)(O)O)O2)c(=O)[nH]1` [ddGTP]: the Ki at wild type HIV-1 RT [9] (setting [17]) was 0.112 µM; at HIV-1 RT Q91A [10] (setting [17]), 0.885 µM; on HIV-1 RT Q91N [11] (setting [17]) it was 0.476 µM; on HIV-1 RT Q91A+M184V [12] (setting [17]), 0.418 µM; at HIV-1 RT Q91N+M184V [13] (setting [17]), 0.13 µM; on HIV-1 RT M184V [14] (setting [17]), 0.403 µM. Besides, the IC50 against wild type HIV-1 RT [9] (setting [17]) came out at 0.308 µM; at HIV-1 RT Q91A [10] (setting [17]), 1.24 µM; against HIV-1 RT Q91N [11] (setting [17]) it was 1.09 µM; at HIV-1 RT Q91A+M184V [12] (setting [17]) it was 0.491 µM; at HIV-1 RT Q91N+M184V [13] (setting [17]), 0.285 µM; at HIV-1 RT M184V [14] (setting [17]) it was 0.9 µM.

Turning to `Cc1cn([C@H]2CC[C@@H](COP(=O)(O)OP(=O)(O)OP(=O)(O)O)O2)c(=O)[nH]c1=O` [ddTTP], the Ki at wild type HIV-1 RT [9] (setting [18]) is 0.004 µM; at HIV-1 RT Q91A [10] (setting [18]), 0.076 µM; on HIV-1 RT Q91N [11] (setting [18]), 0.062 µM; at HIV-1 RT Q91A+M184V [12] (setting [18]), 0.045 µM; at HIV-1 RT Q91N+M184V [13] (setting [18]) it was 0.012 µM; at HIV-1 RT M184V [14] (setting [18]), 0.018 µM. For the same molecule, the IC50 is 0.017 µM against wild type HIV-1 RT [9] (setting [18]); 0.101 µM against HIV-1 RT Q91A [10] (setting [18]); 0.15 µM on HIV-1 RT Q91N [11] (setting [18]); 0.057 µM on HIV-1 RT Q91A+M184V [12] (setting [18]); 0.036 µM at HIV-1 RT Q91N+M184V [13] (setting [18]); 0.069 µM at HIV-1 RT M184V [14] (setting [18]).
